# In ChEMBL document CHEMBL4339200, “Structure-based Discovery of Phenyl (3-Phenylpyrrolidin-3-yl)sulfones as Selective, Orally Active RORγt Inverse Agonists” (ACS Med Chem Lett, 2019):
# Assays:
# [1] = biological target: T1, Nuclear receptor subfamily 1 group I member 2 (Homo sapiens, UniProt O75469); test: Transactivation of PXR in human HepG2 cells; type: ADME, cell-based
# T1 sequence (O75469 whole entry): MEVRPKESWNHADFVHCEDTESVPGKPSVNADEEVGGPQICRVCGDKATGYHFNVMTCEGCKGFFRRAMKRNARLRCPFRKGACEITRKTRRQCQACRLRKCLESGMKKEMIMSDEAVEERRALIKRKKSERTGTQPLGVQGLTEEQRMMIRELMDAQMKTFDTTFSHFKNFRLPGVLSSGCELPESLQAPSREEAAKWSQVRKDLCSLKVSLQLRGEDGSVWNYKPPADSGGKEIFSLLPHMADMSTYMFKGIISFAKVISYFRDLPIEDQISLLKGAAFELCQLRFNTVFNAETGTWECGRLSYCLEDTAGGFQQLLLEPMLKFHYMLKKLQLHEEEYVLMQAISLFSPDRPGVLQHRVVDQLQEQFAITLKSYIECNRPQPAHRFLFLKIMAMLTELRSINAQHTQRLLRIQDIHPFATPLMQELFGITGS
# PXR (NR1I2) = biological target: T2, PXR (NR1I2) (Homo sapiens, UniProt O75469); test: Transactivation of PXR in human HepG2 cells relative to rifampicin; type: ADME, cell-based; details: read-out: %max
# T2 sequence (O75469 whole entry): T1 sequence (O75469 whole entry)
# [2] = biological target: T3, Oxysterols receptor LXR-alpha (Homo sapiens, UniProt Q13133); test: Agonist activity at LXRalpha (unknown origin) expressed in African green monkey CV1 cells; type: cell-based
# T3 sequence (Q13133 whole entry): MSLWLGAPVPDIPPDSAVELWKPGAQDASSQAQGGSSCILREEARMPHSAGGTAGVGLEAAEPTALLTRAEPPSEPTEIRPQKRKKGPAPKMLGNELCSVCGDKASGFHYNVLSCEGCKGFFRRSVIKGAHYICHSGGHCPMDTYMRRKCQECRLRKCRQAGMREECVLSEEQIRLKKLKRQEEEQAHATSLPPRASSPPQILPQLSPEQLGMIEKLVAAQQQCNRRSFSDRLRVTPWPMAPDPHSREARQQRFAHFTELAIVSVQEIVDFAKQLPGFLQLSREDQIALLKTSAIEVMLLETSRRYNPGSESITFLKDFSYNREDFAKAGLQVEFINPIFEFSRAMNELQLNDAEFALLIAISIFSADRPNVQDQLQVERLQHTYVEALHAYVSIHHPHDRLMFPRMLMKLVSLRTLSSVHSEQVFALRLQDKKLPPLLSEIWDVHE
# [3] = biological target: T4, Oxysterols receptor LXR-alpha (Homo sapiens) (UniProt Q13133); test: Agonist activity at LXRalpha (unknown origin) expressed in African green monkey CV1 cells relative to T0901317; type: cell-based
# T4 sequence (whole entry): T3 sequence (Q13133 whole entry)
# [4] = biological target: T5, Oxysterols receptor LXR-beta (Homo sapiens, UniProt P55055); test: Agonist activity at LXRbeta (unknown origin) expressed in African green monkey CV1 cells; type: cell-based
# T5 sequence (P55055 whole entry): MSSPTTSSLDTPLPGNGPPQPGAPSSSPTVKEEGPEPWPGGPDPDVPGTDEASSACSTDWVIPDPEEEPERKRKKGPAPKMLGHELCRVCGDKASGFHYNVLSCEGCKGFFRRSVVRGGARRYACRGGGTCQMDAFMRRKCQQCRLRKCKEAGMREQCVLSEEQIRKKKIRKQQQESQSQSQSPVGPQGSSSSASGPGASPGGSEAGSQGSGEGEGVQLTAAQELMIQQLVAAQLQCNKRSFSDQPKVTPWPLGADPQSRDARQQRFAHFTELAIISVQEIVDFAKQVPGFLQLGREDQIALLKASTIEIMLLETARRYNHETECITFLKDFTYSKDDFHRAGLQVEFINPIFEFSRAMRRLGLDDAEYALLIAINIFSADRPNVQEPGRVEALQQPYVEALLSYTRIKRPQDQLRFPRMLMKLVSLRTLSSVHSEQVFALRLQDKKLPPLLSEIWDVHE
# [5] = Stability in mouse liver microsomes assessed as parent compound remaining after 10 mins; type: ADME, Microsome; details: read-out: Stability
# Summary of the method: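 Rough stability screen: compound incubated with mouse liver microsomes for 10 min, reported as percentage of parent remaining.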
# [6] = Protein binding in human plasma assessed as unbound fraction; type: ADME, cell-free
# [7] = Protein binding in mouse plasma assessed as unbound fraction; type: ADME, cell-free
# [8] = Permeability in human Caco2 cells; type: ADME, cell-based; details: Caco-2, read-out: permeability
# Summary of the method: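 Caco-2 monolayer permeability, reported as permeation coefficient in nm/s; an efflux ratio was also determined.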
# [9] = biological target: T6, Oxysterols receptor LXR-beta (Homo sapiens) (UniProt P55055); test: Agonist activity at LXRbeta (unknown origin) expressed in African green monkey CV1 cells relative to T0901317; type: cell-based
# T6 sequence (whole entry): T5 sequence (P55055 whole entry)
SMILES,EC50 [1] [µM],Emax (PXR (NR1I2)) [%],EC50 [2] [µM],%max [3] [%],EC50 [4] [µM],remaining at 10 min [5] [%],fraction unbound [6],fraction unbound [7],Papp [8] [×10⁻⁶ cm/s],%max [9] [%]
O=S(=O)(c1ccc(F)cc1)C1(c2ccc(C(Cl)(C(F)(F)F)C(F)(F)F)cc2)CCCC1,0.229,110,,,,,,,,
CC(O)(c1ccc(C2(S(=O)(=O)c3ccc(F)cc3)CCCC2)cc1)C(F)(F)F (racemic),0.239,110,,,,,,,,
NC(c1ccc(C2(S(=O)(=O)c3ccc(F)cc3)CCCC2)cc1)(C(F)(F)F)C(F)(F)F,0.275,120,,,,,,,,
CC(c1ccc(C2(S(=O)(=O)c3ccc(F)cc3)CCCC2)cc1)(C(F)(F)F)C(F)(F)F,0.752,140,,,,,,,,
O=S(=O)(c1ccc(F)cc1)C1(c2ccc(C(F)(C(F)(F)F)C(F)(F)F)cc2)CCCC1,1.01,130,,,,,,,,
O=S(=O)(c1ccc(F)cc1)C1(c2ccc(C(O)(C(F)(F)F)C(F)(F)F)cc2)CCCC1,0.01,110,,,,,,,,
O=C(O)[C@H]1CC[C@@H](C(=O)N2CC[C@](c3ccc(C(F)(C(F)(F)F)C(F)(F)F)cc3)(S(=O)(=O)c3ccc(F)cc3)C2)CC1,,,> 7.5,,> 7.5,,,,,
O=C(O)[C@H]1CC[C@H](C(=O)N2CC[C@](c3ccc(C(F)(C(F)(F)F)C(F)(F)F)cc3)(S(=O)(=O)c3ccc(F)c(C4CC4)c3)C2)CC1,> 50,9,> 7.5,,> 7.5,74,,,,
COc1ccc(S(=O)(=O)[C@@]2(c3ccc(C(F)(C(F)(F)F)C(F)(F)F)cc3)CCN(C(=O)[C@H]3CC[C@H](C(=O)O)CC3)C2)cc1,> 50,12,> 7.5,,> 7.5,98,,,,
Cc1cc(S(=O)(=O)[C@@]2(c3ccc(C(F)(C(F)(F)F)C(F)(F)F)cc3)CCN(C(=O)[C@H]3CC[C@H](C(=O)O)CC3)C2)ccc1F,> 22.8,40,> 7.5,,> 7.5,84,0.017,0.029,,
O=C(C1CCCC1)N1CCC(c2ccc(C(O)(C(F)(F)F)C(F)(F)F)cc2)(S(=O)(=O)c2ccc(F)cc2)C1 (racemic),0.794,99,> 7.5,,> 7.5,,,,,
O=C(O)C1CCN(C(=O)N2CC[C@](c3ccc(C(F)(C(F)(F)F)C(F)(F)F)cc3)(S(=O)(=O)c3ccc(F)cc3)C2)CC1,> 46.1,23,> 7.5,,> 7.5,88,,,,
CCc1cc(S(=O)(=O)[C@@]2(c3ccc(C(F)(C(F)(F)F)C(F)(F)F)cc3)CCN(C(=O)[C@H]3CC[C@H](C(=O)O)CC3)C2)ccc1F,> 50,9,> 7.5,,> 7.5,73,,,,
CCC(O)(c1ccc(C2(S(=O)(=O)c3ccc(F)cc3)CCCC2)cc1)C(F)(F)F (racemic),0.048,110,,,,,,,,
O=C(O)[C@H]1CC[C@H](C(=O)N2CC[C@](c3ccc(C(F)(C(F)(F)F)C(F)(F)F)cc3)(S(=O)(=O)c3ccc(Cl)cc3)C2)CC1,6.44,22,> 7.5,,> 7.5,100,,,,

# The remaining lines, values ahead:
EC50 [1] [µM],Emax (PXR (NR1I2)) [%],EC50 [2] [µM],%max [3] [%],EC50 [4] [µM],remaining at 10 min [5] [%],fraction unbound [6],fraction unbound [7],Papp [8] [×10⁻⁶ cm/s],%max [9] [%],SMILES
0.434,110,2.92,58,> 7.5,,,,,,O=S(=O)(c1ccc(F)cc1)[C@@]1(c2ccc(C(O)(C(F)(F)F)C(F)(F)F)cc2)CCNC1
,,> 7.5,,> 7.5,,,,,,CC(=O)N1CCC(C(=O)N2CC[C@](c3ccc(C(O)(C(F)(F)F)C(F)(F)F)cc3)(S(=O)(=O)c3ccc(F)cc3)C2)CC1
> 2.47,89,> 7.5,,> 7.5,,,,,,CS(=O)(=O)N1CCC(C(=O)N2CC[C@](c3ccc(C(O)(C(F)(F)F)C(F)(F)F)cc3)(S(=O)(=O)c3ccc(F)cc3)C2)CC1
> 50,2,> 7.5,,> 7.5,69,,,,,CS(=O)(=O)N1CCC(C(=O)N2CC[C@](c3ccc(C(F)(C(F)(F)F)C(F)(F)F)cc3)(S(=O)(=O)c3ccc(F)cc3)C2)CC1
> 50,10,> 7.5,,> 7.5,96,,,,,O=C(O)[C@H]1CC[C@H](C(=O)N2CC[C@](c3ccc(C(F)(C(F)(F)F)C(F)(F)F)cc3)(S(=O)(=O)c3ccccc3)C2)CC1
,10,> 7.5,,> 7.5,68,,,,,CC(=O)N1CCN(C(=O)N2CC[C@](c3ccc(C(F)(C(F)(F)F)C(F)(F)F)cc3)(S(=O)(=O)c3ccc(F)cc3)C2)CC1
12.6,29,> 7.5,,> 7.5,85,0.013,0.026,,,Cc1ccc(S(=O)(=O)[C@@]2(c3ccc(C(F)(C(F)(F)F)C(F)(F)F)cc3)CCN(C(=O)[C@H]3CC[C@H](C(=O)O)CC3)C2)cc1
> 50,3,> 7.5,,> 7.5,100,,,,,CCc1ccc(S(=O)(=O)[C@@]2(c3ccc(C(F)(C(F)(F)F)C(F)(F)F)cc3)CCN(C(=O)[C@H]3CC[C@H](C(=O)O)CC3)C2)cc1
,,> 7.5,,> 7.5,,,,,,CCNC(=O)N1CCC(c2ccc(C(O)(C(F)(F)F)C(F)(F)F)cc2)(S(=O)(=O)c2ccc(F)cc2)C1 (racemic)
0.52,110,> 7.5,,> 7.5,,,,,,O=S(=O)(c1ccc(F)cc1)[C@]1(c2ccc(C(O)(C(F)(F)F)C(F)(F)F)cc2)CCNC1
,,> 7.5,,> 7.5,,,,,,CC(=O)N1CCN(C(=O)N2CC[C@](c3ccc(C(O)(C(F)(F)F)C(F)(F)F)cc3)(S(=O)(=O)c3ccc(F)cc3)C2)CC1
> 50,11,> 3.75,,> 7.5,,,,< 1.5,,O=C(O)[C@H]1CC[C@H](C(=O)N2CC[C@](c3ccc(C(O)(C(F)(F)F)C(F)(F)F)cc3)(S(=O)(=O)c3ccc(F)cc3)C2)CC1
0.48,100,> 7.5,,> 7.5,,,,,,CC(=O)N1CCC(c2ccc(C(O)(C(F)(F)F)C(F)(F)F)cc2)(S(=O)(=O)c2ccc(F)cc2)C1 (racemic)
,7,> 7.5,,> 7.5,,,,,,CC(=O)N1CCC(C(=O)N2CC[C@](c3ccc(C(F)(C(F)(F)F)C(F)(F)F)cc3)(S(=O)(=O)c3ccc(F)cc3)C2)CC1
,,> 7.5,,> 7.5,,,,,,CC(=O)N1CCN(C(=O)N2CC[C@@](c3ccc(C(O)(C(F)(F)F)C(F)(F)F)cc3)(S(=O)(=O)c3ccc(F)cc3)C2)CC1
,,0.408,62,1.9,,,,,39,COC(=O)N1CCC(c2ccc(C(O)(C(F)(F)F)C(F)(F)F)cc2)(S(=O)(=O)c2ccc(F)cc2)C1 (racemic)
